Laboratory results from ChEMBL document CHEMBL3046951, “Volatile constituents from the leaves of Callicarpa japonica Thunb. and their antibacterial activities” (2004).

How the values were obtained:
Format in all cases: functional
Listeria monocytogenes = test: Antimicrobial activity against Listeria monocytogenes ATCC 19111 assessed as growth inhibition rate at 4 mg/l after 72 hr by spectrophotometry; conditions: ATCC 19111, 72 h, read-out: GI
How it was run: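 L. monocytogenes was grown at 30 °C in tryptic soy broth, subcultured for 18 h, and exposed to pure volatile compounds (>95% purity). Growth was followed by Bioscreen C optical density every 24 h for 72 h against a 10% Tween 80 control.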

Vibrio parahaemolyticus = test: Antimicrobial activity against Vibrio parahaemolyticus ATCC 33844 assessed as growth inhibition rate at 4 mg/l after 72 hr by spectrophotometry; conditions: ATCC 33844, 72 h, read-out: GI
Salmonella typhimurium = test: Antimicrobial activity against Salmonella enterica subsp. enterica serovar Typhimurium ATCC 14028 assessed as growth inhibition rate at 4 mg/l after 72 hr by spectrophotometry; conditions: ATCC 14028, 72 h, read-out: GI
How it was run: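 Salmonella Typhimurium ATCC 14028 grown in nutrient broth at 30 °C, precultured 24 h, then subcultured 1:100 for 18 h before testing. Single volatile compounds (>95% pure) were added. OD was read every 24 h over 72 h in a Bioscreen C, with 10% Tween 80 as the comparison control.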

Escherichia coli = test: Antimicrobial activity against Escherichia coli O157:H7 ATCC 43894 assessed as growth inhibition rate at 4 mg/l after 72 hr by spectrophotometry; conditions: O157:H7 ATCC 43894, 72 h, read-out: GI
Staphylococcus aureus = test: Antimicrobial activity against Staphylococcus aureus ATCC 25923 assessed as growth inhibition rate at 4 mg/l after 72 hr by spectrophotometry; conditions: ATCC 25923, 72 h, read-out: GI
Bacillus cereus = test: Antimicrobial activity against Bacillus cereus ATCC 11778 assessed as growth inhibition rate at 4 mg/l after 72 hr by spectrophotometry; conditions: ATCC 11778, 72 h, read-out: GI
How it was run: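 Pure volatile compounds (purity >95%; one at 90%) were tested against B. cereus ATCC 11778. The strain was grown at 30 °C in nutrient broth for 24 h, then subcultured for 18 h. Optical density was read in a Bioscreen C every 24 h for 72 h, with 10% Tween 80 as the control.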

CC1=CC[C@@H]2C3C(C(C)C)CCC2(C)[C@@H]13 (stereo partly drawn) [(-)-ALPHA-COPAENE]
inhibition of growth at 4 µg/mL (Listeria monocytogenes): 0%
inhibition of growth at 4 µg/mL (Vibrio parahaemolyticus): 0%
inhibition of growth at 4 µg/mL (Salmonella typhimurium): 0.1%
inhibition of growth at 4 µg/mL (Escherichia coli): 0%
inhibition of growth at 4 µg/mL (Staphylococcus aureus): 5.7%
inhibition of growth at 4 µg/mL (Bacillus cereus): 5.9%
